The record followed here is ChEMBL document CHEMBL1141093, “Metabolic regio- and stereoselectivity of cytochrome P450 2D6 towards 3,4-methylenedioxy-N-alkylamphetamines: in silico predictions and experimental validation” (J Med Chem, 2005).

In data set [1] the test system is CN[C@@H](C)Cc1ccc2c(c1)OCO2. Put plainly: (§1) Michaelis-Menten constant for oxidation to N-OH-MDMA by cytochrome P450 2D6 (Phe120Ala mutant). It is filed as ADME, Homo sapiens. The procedure, abridged: (§2)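 E. coli membranes expressing His-tagged wild-type or Phe120Ala CYP2D6 (25 nM CYP) were incubated in 50 mM KPi pH 7.4 with 5 mM MgCl2. Substrate was tested at 10 concentrations, 0–200 µM. After 5 min preincubation at 37 °C, an NADPH-regenerating system was added (0.2 mM NADPH final). Reactions ran 10 min and were stopped with HClO4. Products were separated by C18 HPLC and read by fluorescence (ex 280/em 320 nm). Km and Vmax came from nonlinear regression of peak areas; at least two independent experiments.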

Data set [2] relates to CN[C@H](C)Cc1ccc2c(c1)OCO2. The description is as §1. It is filed as ADME, Homo sapiens. Summed up: as §2
The subject of data set [3] is CNC(C)Cc1ccc2c(c1)OCO2. Described as §1. The data set is classed as ADME, Homo sapiens. Summed up: as §2
For data set [4], the system named is CCNC(C)Cc1ccc2c(c1)OCO2. The data set is described as §1. The data set is classed as ADME, Homo sapiens. Summed up:
as §2

Data set [5] deals with CCCNC(C)Cc1ccc2c(c1)OCO2. The data set is described as §1. It is filed as ADME, Homo sapiens. Summed up:
as §2

Data set [6] relates to CN[C@@H](C)Cc1ccc2c(c1)OCO2. Put plainly: (§3) Michaelis-Menten constant for oxidation to 3,4-OH-MA by cytochrome P450 2D6 (Phe120Ala mutant). It is filed as ADME, Homo sapiens. Summed up:
as §2

Data set [7] deals with CN[C@H](C)Cc1ccc2c(c1)OCO2. The data set is described as §3. It is filed as ADME, Homo sapiens. Summed up: as §2
Data set [8] relates to CNC(C)Cc1ccc2c(c1)OCO2. The description is as §3. It is filed as ADME, Homo sapiens. The procedure, abridged: as §2
Data set [9] relates to CCNC(C)Cc1ccc2c(c1)OCO2. Described as §3. It is filed as ADME, Homo sapiens. The procedure, abridged:
as §2

For data set [10], the system named is CCCNC(C)Cc1ccc2c(c1)OCO2. The description is as §3. The data set is classed as ADME, Homo sapiens. Summed up: as §2
Data set [11] relates to CN[C@@H](C)Cc1ccc2c(c1)OCO2. Put plainly: (§4) Michaelis-Menten constant for oxidation to MDA by cytochrome P450 2D6 (Phe120Ala mutant). The data set is classed as ADME, Homo sapiens. The procedure, abridged:
as §2

The subject of data set [12] is CN[C@H](C)Cc1ccc2c(c1)OCO2. The description is as §4. It is filed as ADME, Homo sapiens. Summed up: as §2
The test system of data set [13] is CNC(C)Cc1ccc2c(c1)OCO2. The description is as §4. It is filed as ADME, Homo sapiens. Summed up: as §2
In data set [14] the test system is CCNC(C)Cc1ccc2c(c1)OCO2. The data set is described as §4. The data set is classed as ADME, Homo sapiens. The procedure, abridged:
as §2

The test system of data set [15] is CCCNC(C)Cc1ccc2c(c1)OCO2. The description is as §4. It is filed as ADME, Homo sapiens. Summed up: as §2
In data set [16] the target is T1, Cytochrome P450 2D6 (Homo sapiens, UniProt P10635, F120A). Put plainly: Vmax for oxidation to 3,4-OH-MA by cytochrome P450 2D6 (Phe120Ala mutant); expressed as 10E5 fluorescence units min-1 nmol-1 CYP; expressed in 10E5 fluorescence units min-1 nmol-1 CYP. It is filed as ADME. The procedure, abridged:
as §2

Data set [17] addresses T1, Cytochrome P450 2D6. Put plainly: Vmax for oxidation to N-OH-MDMA by cytochrome P450 2D6 (Phe120Ala mutant); expressed in 10E5 fluorescence units min-1 nmol-1 CYP. The data set is classed as ADME. Summed up:
as §2

Data set [18] deals with Cytochrome P450 2D6 (Homo sapiens, UniProt P10635). Description: Vmax for oxidation to 3,4-OH-MA by cytochrome P450 2D6 (wild type pSP19T7LT); expressed in 10E5 fluorescence units min-1 nmol-1 CYP. The data set is classed as ADME. The procedure, abridged:
as §2

The target of data set [19] is T1, Cytochrome P450 2D6. Description: Vmax for oxidation to 3,4-OH-MA by cytochrome P450 2D6 (Phe120Ala mutant); expressed in 10E5 fluorescence units min-1 nmol-1 CYP. The data set is classed as ADME. Summed up:
as §2

Substrate in data set [20]: CNC(C)Cc1ccc2c(c1)OCO2
Put plainly: (§5) Michaelis-Menten constant for oxidation to 3,4-OH-MA by cytochrome P450 2D6 (wild type pSP19T7LT). The data set is classed as ADME, Homo sapiens. Summed up:
as §2

Substrate in data set [21]: CN[C@H](C)Cc1ccc2c(c1)OCO2
The data set is described as §5. It is filed as ADME, Homo sapiens. The procedure, abridged:
as §2

Substrate in data set [22]: CN[C@@H](C)Cc1ccc2c(c1)OCO2
The description is as §5. The data set is classed as ADME, Homo sapiens. Summed up:
as §2

Substrate in data set [23]: CCCNC(C)Cc1ccc2c(c1)OCO2
The data set is described as §5. It is filed as ADME, Homo sapiens. Summed up:
as §2

T1 sequence (P10635 whole entry F120A): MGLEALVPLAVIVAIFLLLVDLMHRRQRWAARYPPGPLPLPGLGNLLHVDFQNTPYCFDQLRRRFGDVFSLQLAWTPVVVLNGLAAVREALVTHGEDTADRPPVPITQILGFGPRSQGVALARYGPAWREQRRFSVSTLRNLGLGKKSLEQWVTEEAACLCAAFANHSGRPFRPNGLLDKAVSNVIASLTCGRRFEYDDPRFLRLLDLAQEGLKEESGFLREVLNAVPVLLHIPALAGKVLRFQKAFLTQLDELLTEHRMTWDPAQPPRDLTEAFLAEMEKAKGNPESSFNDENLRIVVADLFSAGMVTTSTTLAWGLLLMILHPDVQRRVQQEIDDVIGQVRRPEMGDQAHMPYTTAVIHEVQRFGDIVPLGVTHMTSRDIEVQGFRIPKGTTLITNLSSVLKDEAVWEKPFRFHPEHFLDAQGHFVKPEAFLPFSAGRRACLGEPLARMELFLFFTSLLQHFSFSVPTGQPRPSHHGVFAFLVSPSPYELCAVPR

In general, Km refers to the substrate concentration at which the rate is half of its maximum. A word on the kcat: it is the maximal rate divided by the concentration of active sites. With “Cytochrome P450 2D6 (Homo sapiens; F120A)”, the Michaelis constant (Km) turned out to be 6.9 µM in data set [1]; 20.6 µM in data set [2]; 11.2 µM in the data set on CNC(C)Cc1ccc2c(c1)OCO2 [3]; 5.7 µM with CCNC(C)Cc1ccc2c(c1)OCO2 [4]; 28 µM in the data set with CCCNC(C)Cc1ccc2c(c1)OCO2 [5]; 4.9 µM in data set [6]. The Michaelis-Menten constant (Km) in data set [7] amounted to 13.2 µM; in the data set on CNC(C)Cc1ccc2c(c1)OCO2 [8] it was 11.8 µM; in the data set on CCNC(C)Cc1ccc2c(c1)OCO2 [9] it was 3.3 µM; in the data set on CCCNC(C)Cc1ccc2c(c1)OCO2 [10] it was 5.2 µM; in data set [11], 10.3 µM; in data set [12], 26.1 µM. Moreover, the Michaelis-Menten constant (Km) with CNC(C)Cc1ccc2c(c1)OCO2 [13] is 14.5 µM; in the data set with CCNC(C)Cc1ccc2c(c1)OCO2 [14], 4.5 µM; in the data set with CCCNC(C)Cc1ccc2c(c1)OCO2 [15] it was 9.1 µM. For the same molecule, the kcat in data set [11] was 0.0633 s⁻¹; in [12] it was 0.0983 s⁻¹; in the data set with CNC(C)Cc1ccc2c(c1)OCO2 [13], 0.0583 s⁻¹; in the data set with CCNC(C)Cc1ccc2c(c1)OCO2 [14], 0.07 s⁻¹; with CCCNC(C)Cc1ccc2c(c1)OCO2 [15], 0.122 s⁻¹.

`CN[C@@H](C)Cc1ccc2c(c1)OCO2`: the Vmax came to 2.4 on Cytochrome P450 2D6 [16] and 8.4 at Cytochrome P450 2D6 [17].

Turning to `CNC(C)Cc1ccc2c(c1)OCO2` (stereo not drawn) [MIDOMAFETAMINE], the figures for the Vmax at Cytochrome P450 2D6 [18] and on Cytochrome P450 2D6 [19] were 1.2 and 2.2, respectively.

Turning to `CCCNC(C)Cc1ccc2c(c1)OCO2` (stereo not drawn), the Vmax on Cytochrome P450 2D6 [18] was determined as 1.3; on Cytochrome P450 2D6 [19] it was 7.5; on Cytochrome P450 2D6 [17], 3.

As to `CCNC(C)Cc1ccc2c(c1)OCO2` (stereo not drawn), the Vmax on Cytochrome P450 2D6 [18] is 1.2; on Cytochrome P450 2D6 [19], 2.9; on Cytochrome P450 2D6 [17], 1.4.

As for `CN[C@H](C)Cc1ccc2c(c1)OCO2`, the values for the Vmax at Cytochrome P450 2D6 [18], at Cytochrome P450 2D6 [19] and at Cytochrome P450 2D6 [17] were 1.2, 2.4 and 10.7, respectively.

B1: Cytochrome P450 2D6 (Homo sapiens) (protein)
chain: MGLEALVPLAVIVAIFLLLVDLMHRRQRWAARYPPGPLPLPGLGNLLHVDFQNTPYCFDQLRRRFGDVFSLQLAWTPVVVLNGLAAVREALVTHGEDTADRPPVPITQILGFGPRSQGVFLARYGPAWREQRRFSVSTLRNLGLGKKSLEQWVTEEAACLCAAFANHSGRPFRPNGLLDKAVSNVIASLTCGRRFEYDDPRFLRLLDLAQEGLKEESGFLREVLNAVPVLLHIPALAGKVLRFQKAFLTQLDELLTEHRMTWDPAQPPRDLTEAFLAEMEKAKGNPESSFNDENLRIVVADLFSAGMVTTSTTLAWGLLLMILHPDVQRRVQQEIDDVIGQVRRPEMGDQAHMPYTTAVIHEVQRFGDIVPLGVTHMTSRDIEVQGFRIPKGTTLITNLSSVLKDEAVWEKPFRFHPEHFLDAQGHFVKPEAFLPFSAGRRACLGEPLARMELFLFFTSLLQHFSFSVPTGQPRPSHHGVFAFLVSPSPYELCAVPR
B1: the Km was determined as 1.9 µM in [20], 2.7 µM in [21], 3.3 µM in [22] and 1 µM in [23]. Also, in data set [22], the catalytic constant (kcat) worked out at 0.02 s⁻¹.
